The record followed here is ChEMBL document CHEMBL1155477, “Benzothiophene containing Rho kinase inhibitors: Efficacy in an animal model of glaucoma” (Bioorg Med Chem Lett, 2010).

pIC50: −log10 of the molar value. Values after ≈ are worked out from the molar mass of the structure shown. Active and inactive are the calls of the source. No cut-off for these calls is given here.

Data set [1] concerns the target T1, Rho-associated protein kinase 1 (Homo sapiens, UniProt Q13464). Description: Inhibition of ROCK1 assessed as ATP cunsumption.
Target sequence in this assay (Q13464 whole entry): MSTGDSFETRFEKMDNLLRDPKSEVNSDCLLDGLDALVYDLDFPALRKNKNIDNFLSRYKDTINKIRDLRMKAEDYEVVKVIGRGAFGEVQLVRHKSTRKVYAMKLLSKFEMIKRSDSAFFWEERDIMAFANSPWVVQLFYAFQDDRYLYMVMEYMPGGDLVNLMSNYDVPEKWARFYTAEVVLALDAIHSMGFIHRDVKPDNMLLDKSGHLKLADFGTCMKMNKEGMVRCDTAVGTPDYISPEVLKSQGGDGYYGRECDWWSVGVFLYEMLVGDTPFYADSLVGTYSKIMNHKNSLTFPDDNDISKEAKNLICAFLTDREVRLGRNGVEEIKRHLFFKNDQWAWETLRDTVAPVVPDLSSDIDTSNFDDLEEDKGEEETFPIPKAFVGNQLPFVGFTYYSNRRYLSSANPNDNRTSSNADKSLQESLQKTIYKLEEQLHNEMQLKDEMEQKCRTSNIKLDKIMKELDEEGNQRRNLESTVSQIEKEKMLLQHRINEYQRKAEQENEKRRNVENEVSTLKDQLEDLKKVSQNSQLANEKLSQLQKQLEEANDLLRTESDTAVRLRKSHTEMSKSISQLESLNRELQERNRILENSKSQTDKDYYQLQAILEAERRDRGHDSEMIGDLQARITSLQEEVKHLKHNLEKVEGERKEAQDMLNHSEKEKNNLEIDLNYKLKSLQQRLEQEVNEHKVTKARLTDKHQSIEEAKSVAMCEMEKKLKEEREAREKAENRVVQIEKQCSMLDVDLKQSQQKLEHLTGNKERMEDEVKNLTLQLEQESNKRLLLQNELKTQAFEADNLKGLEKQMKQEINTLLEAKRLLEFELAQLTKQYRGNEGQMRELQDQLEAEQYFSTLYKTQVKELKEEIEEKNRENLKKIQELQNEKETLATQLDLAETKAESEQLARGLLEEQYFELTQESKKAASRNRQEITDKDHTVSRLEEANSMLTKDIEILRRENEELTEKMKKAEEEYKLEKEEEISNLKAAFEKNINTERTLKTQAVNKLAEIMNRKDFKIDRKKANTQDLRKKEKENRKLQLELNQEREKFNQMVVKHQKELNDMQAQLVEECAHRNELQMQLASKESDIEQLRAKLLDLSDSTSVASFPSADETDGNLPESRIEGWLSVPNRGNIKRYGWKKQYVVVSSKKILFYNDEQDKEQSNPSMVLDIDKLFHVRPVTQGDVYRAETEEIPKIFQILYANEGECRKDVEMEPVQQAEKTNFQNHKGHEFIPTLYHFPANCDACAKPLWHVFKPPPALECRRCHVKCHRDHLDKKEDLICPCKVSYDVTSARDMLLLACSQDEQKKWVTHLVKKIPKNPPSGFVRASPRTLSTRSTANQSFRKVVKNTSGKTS
Data set [2] has as its target T1, Rho-associated protein kinase 1. Description: Inhibition of ROCK1 in human GTM3 cells up to 10 uM by impedance assay. In kind it is cell-based.
Target sequence in this assay (Q13464 2-1354 limits assumed): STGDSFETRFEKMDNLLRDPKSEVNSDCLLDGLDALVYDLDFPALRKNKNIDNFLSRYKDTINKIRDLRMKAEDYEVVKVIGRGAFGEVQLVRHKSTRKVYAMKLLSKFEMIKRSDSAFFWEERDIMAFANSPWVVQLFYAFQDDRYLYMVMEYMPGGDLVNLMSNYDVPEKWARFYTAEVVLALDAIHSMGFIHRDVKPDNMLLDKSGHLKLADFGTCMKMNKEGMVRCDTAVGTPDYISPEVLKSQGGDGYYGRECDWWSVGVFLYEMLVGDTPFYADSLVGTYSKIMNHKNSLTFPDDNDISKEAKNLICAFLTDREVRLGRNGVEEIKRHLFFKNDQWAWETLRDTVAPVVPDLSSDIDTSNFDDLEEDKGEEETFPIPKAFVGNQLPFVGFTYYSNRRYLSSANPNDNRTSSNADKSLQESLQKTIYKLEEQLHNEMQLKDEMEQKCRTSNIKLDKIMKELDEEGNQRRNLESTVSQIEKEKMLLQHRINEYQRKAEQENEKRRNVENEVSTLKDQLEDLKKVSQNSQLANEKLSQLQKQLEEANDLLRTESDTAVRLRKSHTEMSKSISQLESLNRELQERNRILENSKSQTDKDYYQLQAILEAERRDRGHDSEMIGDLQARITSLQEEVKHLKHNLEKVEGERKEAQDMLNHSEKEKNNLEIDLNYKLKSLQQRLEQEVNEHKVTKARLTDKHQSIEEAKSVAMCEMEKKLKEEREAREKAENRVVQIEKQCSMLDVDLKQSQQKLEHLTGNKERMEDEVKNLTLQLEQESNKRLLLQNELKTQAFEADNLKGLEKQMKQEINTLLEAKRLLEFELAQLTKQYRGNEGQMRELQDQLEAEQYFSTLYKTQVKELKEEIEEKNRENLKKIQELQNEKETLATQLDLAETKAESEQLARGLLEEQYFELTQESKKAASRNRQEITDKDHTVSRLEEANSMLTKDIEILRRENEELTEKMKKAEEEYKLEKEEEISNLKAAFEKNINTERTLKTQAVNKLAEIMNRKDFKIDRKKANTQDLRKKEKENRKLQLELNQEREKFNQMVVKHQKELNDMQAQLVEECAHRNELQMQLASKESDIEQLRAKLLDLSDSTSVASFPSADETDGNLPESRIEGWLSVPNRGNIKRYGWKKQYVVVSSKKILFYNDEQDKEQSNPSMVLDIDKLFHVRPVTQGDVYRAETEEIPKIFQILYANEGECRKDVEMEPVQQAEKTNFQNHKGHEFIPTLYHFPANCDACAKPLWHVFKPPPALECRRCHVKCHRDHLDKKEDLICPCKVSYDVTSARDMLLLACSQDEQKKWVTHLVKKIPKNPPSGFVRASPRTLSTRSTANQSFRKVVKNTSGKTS
Data set [3] shares this target. In words: Inhibition of ROCK1 assessed as ATP cunsumption relative to control. The gist of the method: (§1)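 ROCK1 enzyme reaction in 20 mM Tris-HCl pH 7.5, 10 mM MgCl2, 0.4 mM CaCl2, 0.15 mM EGTA, 0.1 mg/ml BSA. Compounds are run as an 11-point half-log series (final top 96 µM, 1% DMSO, 2–4 replicate wells) for 2 h at 30 °C. Readout is Easylite luminescence, normalized to DMSO and HMN-1152 controls. Values are means of ≥2 independent experiments.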
Target sequence in this assay (Q13464 2-1354 limits assumed): as above

Data set [4] concerns GTM3. In words: Change in cellular morphology of human GTM3 cells assessed as decrease in vinculin staining intensity by immunofluorescence relative to control. In kind it is functional, cell-based. In a few lines: (§2)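 GTM-3 cells plated on glass coverslips one day before use, exposed to compound or DMSO control for 3 h, fixed in 2% paraformaldehyde in PBS 10 min at rt, then indirect immunofluorescence with anti-vinculin mAb and Alexa-488 anti-mouse F(ab')2 secondary; vinculin staining density and intensity compared with DMSO-treated cells.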

Data set [5] concerns GTM3. In words: Change in cellular morphology of human GTM3 cells assessed as decrease in vinculin staining density by immunofluorescence relative to control. In kind it is functional, cell-based. The gist of the method:
as §2

The target in data set [6] is T1, Rho-associated protein kinase 1. In words: Inhibition of ROCK1 assessed as ATP cunsumption at 96 uM. The gist of the method: as §1
Target sequence in this assay (Q13464 2-1354 limits assumed): as above
Data set [7] is described as follows: Aqueous solubility of the compound. Type of data set: physicochemical. Conditions: water (aqueous).
A short description of data set [8]: Cytotoxicity against human GTM3 cells up to 30 uM after 24 hrs. Conditions: gtm3, 24 h. In kind it is cell-based.
For data set [9], the system named is Cynomolgus monkey. In words: Reduction of intraocular pressure in laser-induced ocular hypertensive cynomolgus monkey at 250 ug/eye after 6 hrs. Type of data set: functional, Macaca fascicularis. Set-up: scale not given: the % may be the effect or the level left.
Data set [10] relates to Cynomolgus monkey. In words: Reduction of intraocular pressure in ocular hypertensive cynomolgus monkey at 250 ug/eye after 3 hrs. In kind it is functional, Macaca fascicularis. Set-up: scale not given: the % may be the effect or the level left.
Data set [11] deals with Cynomolgus monkey. Description: Reduction of intraocular pressure in laser-induced ocular hypertensive cynomolgus monkey at 250 ug/eye after 1 hr. Type of data set: functional, Macaca fascicularis. Details: scale not given: the % may be the effect or the level left.
In data set [12] the test system is Cynomolgus monkey. Description: Reduction of intraocular pressure in ocular hypertensive cynomolgus monkey at 250 ug/eye after 1 hr. Type of data set: functional, Macaca fascicularis. Set-up: scale not given: the % may be the effect or the level left.
Data set [13] has as its system Cynomolgus monkey. Description: Reduction of intraocular pressure in ocular hypertensive cynomolgus monkey at 250 ug/eye after 6 hrs. In kind it is functional, Macaca fascicularis. Details: scale not given: the % may be the effect or the level left.
For data set [14], the system named is Cynomolgus monkey. In words: Reduction of intraocular pressure in laser-induced ocular hypertensive cynomolgus monkey at 250 ug/eye after 3 hrs. Type of data set: functional, Macaca fascicularis. Details: scale not given: the % may be the effect or the level left.
Data set [15] addresses Serine/threonine-protein kinase N1 (Homo sapiens) (UniProt Q16512). In words: Inhibition of PKN1 at 10 uM. The gist of the method:
(§3)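 Single-concentration screen at 10 µM in functional assays of a commercial kinase panel; percent inhibition reported when at least 50%.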

The target in data set [16] is Ribosomal protein S6 kinase alpha-5 (Homo sapiens) (UniProt O75582). In words: Inhibition of MSK1 at 10 uM. In a few lines: as §3
The target in data set [17] is Ribosomal protein S6 kinase beta-1 (Homo sapiens) (UniProt P23443). In words: Inhibition of p70S6K at 10 uM. In a few lines:
as §3

A short description of data set [18]: Inhibition of PKA at 10 uM.
In data set [19] the target is Aurora kinase B (Homo sapiens) (UniProt Q96GD4). Description: Inhibition of aurora B at 10 uM. The gist of the method:
as §3

The target in data set [20] is T2, Serine/threonine-protein kinase Sgk1 (Homo sapiens) (UniProt O00141).
T2 sequence (whole entry): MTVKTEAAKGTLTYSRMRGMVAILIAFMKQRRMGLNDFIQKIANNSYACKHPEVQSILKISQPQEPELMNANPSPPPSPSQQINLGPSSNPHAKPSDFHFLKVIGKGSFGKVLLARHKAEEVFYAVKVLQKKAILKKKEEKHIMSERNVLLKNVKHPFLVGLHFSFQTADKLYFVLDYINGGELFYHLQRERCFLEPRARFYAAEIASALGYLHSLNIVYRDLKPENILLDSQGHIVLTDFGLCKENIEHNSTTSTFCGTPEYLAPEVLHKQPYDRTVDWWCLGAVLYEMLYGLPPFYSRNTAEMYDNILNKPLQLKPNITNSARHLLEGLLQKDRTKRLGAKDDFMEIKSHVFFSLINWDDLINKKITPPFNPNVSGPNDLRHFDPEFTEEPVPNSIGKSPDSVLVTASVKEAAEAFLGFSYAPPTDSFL
Description: Inhibition of SGk1 at 10 uM. In a few lines:
as §3

Data set [21] has as its target T1, Rho-associated protein kinase 1. In words: Inhibition of ROCK1 assessed as ATP cunsumption at 96 uM relative to control. The gist of the method: as §1
Target sequence in this assay (Q13464 2-1354 limits assumed): as the sequence (Q13464 2-1354 limits assumed) above

Sequence of Serine/threonine-protein kinase N1 (Homo sapiens) (Q16512 2-942 limits assumed): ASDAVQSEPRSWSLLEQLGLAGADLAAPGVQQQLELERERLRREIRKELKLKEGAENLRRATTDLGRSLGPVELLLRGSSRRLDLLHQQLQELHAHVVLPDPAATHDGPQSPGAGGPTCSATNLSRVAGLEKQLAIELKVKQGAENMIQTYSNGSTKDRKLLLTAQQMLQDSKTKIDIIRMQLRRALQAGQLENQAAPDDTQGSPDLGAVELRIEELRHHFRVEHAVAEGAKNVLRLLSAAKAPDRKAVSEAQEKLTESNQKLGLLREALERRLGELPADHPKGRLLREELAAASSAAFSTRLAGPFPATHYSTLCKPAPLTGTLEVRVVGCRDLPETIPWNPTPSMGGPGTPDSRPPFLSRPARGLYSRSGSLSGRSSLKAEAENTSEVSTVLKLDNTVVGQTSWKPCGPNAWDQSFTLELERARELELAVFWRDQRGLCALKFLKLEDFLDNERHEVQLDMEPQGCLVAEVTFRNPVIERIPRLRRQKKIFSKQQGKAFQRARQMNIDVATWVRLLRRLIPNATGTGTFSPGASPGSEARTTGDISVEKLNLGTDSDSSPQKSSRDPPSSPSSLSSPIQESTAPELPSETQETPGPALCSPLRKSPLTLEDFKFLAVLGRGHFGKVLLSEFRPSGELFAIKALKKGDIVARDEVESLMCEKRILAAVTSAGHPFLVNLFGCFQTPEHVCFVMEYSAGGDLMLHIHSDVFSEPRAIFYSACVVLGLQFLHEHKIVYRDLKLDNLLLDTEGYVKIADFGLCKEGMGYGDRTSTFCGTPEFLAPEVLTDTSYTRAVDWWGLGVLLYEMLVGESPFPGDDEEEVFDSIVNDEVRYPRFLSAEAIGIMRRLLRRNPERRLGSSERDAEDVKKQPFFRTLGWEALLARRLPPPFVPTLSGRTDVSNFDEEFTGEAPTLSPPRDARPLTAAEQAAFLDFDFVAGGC
Sequence of Ribosomal protein S6 kinase alpha-5 (Homo sapiens) (O75582 whole entry, looked up): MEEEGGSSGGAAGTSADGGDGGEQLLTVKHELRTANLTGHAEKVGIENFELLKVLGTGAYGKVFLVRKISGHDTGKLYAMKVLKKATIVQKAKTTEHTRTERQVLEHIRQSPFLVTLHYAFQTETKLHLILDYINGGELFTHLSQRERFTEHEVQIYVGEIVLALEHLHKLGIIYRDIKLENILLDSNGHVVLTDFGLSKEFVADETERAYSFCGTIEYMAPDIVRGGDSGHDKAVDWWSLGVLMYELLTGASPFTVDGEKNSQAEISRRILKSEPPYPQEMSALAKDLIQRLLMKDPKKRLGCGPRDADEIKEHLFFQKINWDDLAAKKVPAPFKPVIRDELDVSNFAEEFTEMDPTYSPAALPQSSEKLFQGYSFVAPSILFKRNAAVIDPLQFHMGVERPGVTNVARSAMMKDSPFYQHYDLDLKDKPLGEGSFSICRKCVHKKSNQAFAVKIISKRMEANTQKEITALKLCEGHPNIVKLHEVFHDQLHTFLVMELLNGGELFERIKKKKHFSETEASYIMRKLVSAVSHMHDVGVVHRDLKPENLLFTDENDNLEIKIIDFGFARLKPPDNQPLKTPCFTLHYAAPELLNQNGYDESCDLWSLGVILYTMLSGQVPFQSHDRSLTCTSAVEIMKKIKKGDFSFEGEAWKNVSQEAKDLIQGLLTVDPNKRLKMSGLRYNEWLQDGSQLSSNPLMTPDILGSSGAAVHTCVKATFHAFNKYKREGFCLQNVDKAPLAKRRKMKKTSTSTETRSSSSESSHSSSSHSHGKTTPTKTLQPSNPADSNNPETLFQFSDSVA
Sequence of Aurora kinase B (Homo sapiens) (Q96GD4 whole entry): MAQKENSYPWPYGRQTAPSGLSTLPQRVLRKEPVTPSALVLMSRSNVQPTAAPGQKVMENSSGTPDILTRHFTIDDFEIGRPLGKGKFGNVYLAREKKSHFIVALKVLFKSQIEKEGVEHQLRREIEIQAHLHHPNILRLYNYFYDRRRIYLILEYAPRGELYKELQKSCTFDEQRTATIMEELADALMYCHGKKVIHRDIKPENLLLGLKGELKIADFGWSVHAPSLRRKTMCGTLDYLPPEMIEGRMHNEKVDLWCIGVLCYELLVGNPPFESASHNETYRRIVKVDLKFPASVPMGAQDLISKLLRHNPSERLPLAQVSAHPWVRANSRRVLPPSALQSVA

As for `COc1ccccc1Cc1ccc2sc(-c3ccnc(N)n3)c(C)c2c1`, the pIC50 in data set [1] is 5.01. As for `Cc1c(-c2ccnc(N)c2)sc2ccc(Cl)cc12`, the pIC50 in data set [1] was 5.08. In data set [2], the inhibition entry was “inactive”. Also, in [3], the Emax was determined as 44%.

In the case of `Cc1cncc2cccc(S(=O)(=O)N3CCCNCC3C)c12` (stereo not drawn), the outcome in the data set with GTM3 [4] and in the data set with GTM3 [5] was Active.

As to `COC(=O)c1cccc(Cc2ccc3sc(-c4ccnc(N)n4)c(C)c3c2)c1`, the pIC50 in [1] is 5.00.

With `COc1ccc(C(N)c2ccc3sc(-c4ccnc(N)n4)c(C)c3c2)cc1` (racemic), the pIC50 in data set [1] was 7.05. In addition, the Emax in [3] came to 56%. As to `Cc1c(-c2ccnc(N)n2)sc2ccc(C(C)N)cc12` (racemic), the pIC50 in [1] is 6.40. On to `Cc1c(-c2ccnc(N(C)C)n2)sc2ccc(Cl)cc12`, for which, in data set [1], the pIC50 is less than 4.00. In addition, in data set [2], the inhibition entry is “inactive”. In addition, the outcome in data set [6] was inactive. Take `COc1cccc(Cc2ccc3sc(-c4ccnc(N)n4)c(C)c3c2)c1`: in data set [1], the pIC50 was 6.64. In data set [7], this compound displayed a solubility of 40 µM (≈ 14.5 µg/mL). `Cc1c(-c2ccnc(N)n2)sc2ccc(Cc3cccc(C(=O)O)c3)cc12`: the pIC50 in data set [1] is 7.22. Same read-out and setting: the value for `Cc1c(-c2ccnc(N)n2)sc2ccc(C(N)CC(C)C)cc12` (racemic) was 7.52; that for `Cc1c(-c2ccnc(N)n2)sc2ccc(CN)cc12` was 5.66.

On to `Cc1c(-c2cc(N)ncn2)sc2ccc(Cl)cc12`, for which the pIC50 in data set [1] was 4.89. In addition, the inhibition result in [2] was “inactive”.

Turning to `Cc1c(-c2ccnc(N)n2)sc2ccc(C(N)c3cccc(Cl)c3)cc12` (racemic), the pIC50 in data set [1] is 7.52. As to `Cc1c(-c2ccnc(N)n2)sc2ccc(Cc3ccccc3)cc12`, in data set [1], the pIC50 was 6.24. Turning to `Cc1c(-c2ccnc(N)n2)sc2ccc(Cl)cc12`, in data set [1], the pIC50 is 5.82. The inhibition result in data set [2] is “inactive”. As for `O=S(=O)(c1cccc2c(I)cccc12)N1CCCNCC1`, in data set [1], the pIC50 was 4.42. Regarding `Cc1c(-c2ccnc(N)n2)sc2ccc(Cc3cccc(C(F)(F)F)c3)cc12`, the pIC50 in data set [1] was 5.07.

On to `CCC(N)c1ccc2sc(-c3ccnc(N)n3)c(C)c2c1` (racemic), for which the pIC50 in [1] is 6.85. In the case of `Cc1c(-c2c[nH]c3ncccc23)sc2ccc(Cl)cc12`, the pIC50 in data set [1] is less than 5.00. In [2], the inhibition result was “inactive”. As for `COc1cccc(C(N)c2ccc3sc(-c4ccnc(N)n4)c(C)c3c2)c1` (racemic), the negative logarithm of the IC50 (pIC50) in data set [1] was 7.70. In [3], the Emax is 46%. Turning to `Cc1c(-c2ccnc3[nH]ccc23)sc2ccc(Cl)cc12`, the pIC50 in data set [1] was 5.15. Besides, in data set [2], the inhibition entry was “inactive”. `Cc1c(-c2ccnc(N)n2)sc2ccc(Nc3cccc(O)c3)cc12`: in data set [7], the solubility amounted to 30 µM (≈ 10.5 µg/mL). With `C[C@@H](N)c1ccc(C(=O)Nc2ccnc3[nH]ccc23)cc1` [Y-39983], the Activity result in [8] is “Non-toxic”. As to `Cc1c(-c2ccnc(N)n2)sc2ccc(C(N)c3ccccc3)cc12` (racemic), in data set [1], the pIC50 is 7.70. Regarding `COc1ccc(Cc2ccc3sc(-c4ccnc(N)n4)c(C)c3c2)cc1`, in [1], the pIC50 was 5.14. Consider `Cc1c(-c2ccncc2)sc2ccc(Cl)cc12`, for which the pIC50 in data set [1] is 4.55. The inhibition entry in data set [2] was “inactive”. Take `Cc1cccc(C(N)c2ccc3sc(-c4ccnc(N)n4)c(C)c3c2)c1` (racemic): the pIC50 in data set [1] was 7.30. Besides, in data set [3], the Emax was 67%. For the compound `CCCC(N)c1ccc2sc(-c3ccnc(N)n3)c(C)c2c1` (racemic), in [1], the pIC50 was 7.70. The Activity is -26% with Cynomolgus monkey [9]; -13.9% with Cynomolgus monkey [10]; -19.6% in the data set with Cynomolgus monkey [11]; -20% with Cynomolgus monkey [12]; -12% in the data set with Cynomolgus monkey [13]; -24.1% in the data set with Cynomolgus monkey [14].

With `Cc1c(-c2ccnc(N)n2)sc2ccccc12`, the pIC50 in data set [1] is 5.54. As for `CNc1nccc(-c2sc3ccc(Cl)cc3c2C)n1`, the pIC50 in data set [1] was 5.92. In addition, the inhibition result in data set [2] was “inactive”. Also, the Emax in data set [3] was 17%. In the case of `Cc1c(-c2ccnc(N)n2)sc2ccc(C(N)C(C)C)cc12` (racemic), the pIC50 in data set [1] was 7.22.

Take `Cc1c(-c2ccnc(N)n2)sc2ccc(Cc3cccc(O)c3)cc12`: the pIC50 in data set [1] was 7.70. For the same compound, the inhibition is 53% in data set [15]; 94% in [16]; 55% in data set [17]; 67% in data set [18]; 82% in data set [19]; 61% in data set [20]. The same compound yielded a solubility in [7] of 10 µM (≈ 3.47 µg/mL).

For the compound `Cc1c(-c2ccnc(N)n2)sc2ccc(-c3ccccc3)cc12`, in [1], the pIC50 was 5.38. Besides, in data set [21], the maximal effect (Emax) was determined as 35%.

Broadly, the pIC50 is the negative decadic logarithm of the IC50, by convention in mol/L. The term inhibition denotes the change of the read-out against control, counted positive when it falls. One may read the Emax as the greatest response seen or fitted, relative to the assay's reference. By solubility is commonly meant how much of the substance goes into solution per volume.
